Experimental data: ChEMBL document CHEMBL1671666, “Anti-human immunodeficiency virus activity, cross-resistance, cytotoxicity, and intracellular pharmacology of the 3'-azido-2',3'-dideoxypurine nucleosides” (Antimicrob Agents Chemother, 2009)
Counter-ions that a name gives are not always drawn.

Legend:
[1] = molecular target: Human immunodeficiency virus type 1 reverse transcriptase (Human immunodeficiency virus 1) (UniProt Q72547); test: Ratio of Kpol to Kd for HIV1 reverse transcriptase
Summary of the method: (§1)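 Pre-steady-state rapid quench with purified WT HIV-1 RT. Quenched with 0.5 M EDTA between 10 ms and 30 min. Products resolved on 7 M urea-16% polyacrylamide gels. Gives kpol and Kd; selectivity = (kpol/Kd)dNTP/(kpol/Kd)NRTI-TP. At least three independent experiments, mean ± SD.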

[2] = molecular target: Human immunodeficiency virus type 1 reverse transcriptase (Human immunodeficiency virus 1) (UniProt Q72547); test: Selectivity, ratio of Kpol to Kd for dATP to Kpol to Kd for compound at HIV1 reverse transcriptase; summary of the method: as §1
[3] = molecular target: Human immunodeficiency virus type 1 reverse transcriptase (Human immunodeficiency virus 1, UniProt Q72547); test: Binding affinity to HIV1 reverse transcriptase; summary of the method: as §1
[4] = molecular target: Human immunodeficiency virus type 1 reverse transcriptase (Human immunodeficiency virus 1) (UniProt Q72547); test: Activity at HIV1 reverse transcriptase measured after 30 mins; summary of the method: as §1
[5] = Half life in PHA-stimulated human PBMC after 12 hrs by LC-MS analysis; format: ADME, cell-based
[6] = molecular target: Human immunodeficiency virus type 1 reverse transcriptase (Human immunodeficiency virus 1) (UniProt Q72547); test: Selectivity, ratio of Kpol to Kd for dGTP to Kpol to Kd for compound at HIV1 reverse transcriptase; summary of the method: as §1
PBMC = test: Drug level in PHA-stimulated human PBMC measured per 10^6 cells at 10 uM after 12 hrs by LC-MS analysis; format: ADME, cell-based
Summary of the method: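 PHA-stimulated human PBMC (24-30 × 10⁶ cells) exposed to a range of nucleoside concentrations for 12 h at 37°C in 5% CO2. […] Triphosphate reported in pmol/10⁶ cells. At least three experiments, mean ± SD.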

[7] = molecular target: Human immunodeficiency virus type 1 reverse transcriptase (Human immunodeficiency virus 1) (UniProt Q72547); test: Selectivity, ratio of Kpol to Kd for TTP to Kpol to Kd for compound at HIV1 reverse transcriptase; summary of the method: as §1
[8] = molecular target: Human immunodeficiency virus type 1 reverse transcriptase (Human immunodeficiency virus 1) (UniProt Q72547); test: Selectivity, ratio of Kpol to Kd for dCTP to Kpol to Kd for compound at HIV1 reverse transcriptase; summary of the method: as §1
[9] = test system: Human immunodeficiency virus 1; test: Antiviral activity against HIV1 infected in human PBMC assessed as inhibition of viral replication; format: functional, organism-based
Summary of the method: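 PBMC from healthy seronegative donors, isolated on a Ficoll-Hypaque gradient and stimulated with PHA for 2-3 days before infection. At least three independent experiments.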

[10] = test system: Human immunodeficiency virus 1; test: Antiviral activity against HIV1 infected in human MT2 cells assessed as inhibition of viral replication; format: functional, organism-based; conditions: Human immunodeficiency virus 1, MT2
[11] = test system: Human immunodeficiency virus 1; test: Antiviral activity against HIV1 infected in human HeLa P4/R5 cells assessed as inhibition of viral replication; format: functional, organism-based; conditions: Human immunodeficiency virus 1, HeLa
Summary of the method: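 Single-cycle assay in P4/R5 HeLa cells carrying an HIV LTR-driven, Tat-activated β-galactosidase gene. Cells kept in phenol red-free DMEM with 10% FBS and 0.5 μg/ml puromycin. Virus stock titred on these cells by threefold endpoint dilution (Reed-Muench). At least three independent experiments.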

Row | Ratio [1] | Kd [3] | Activity [4] | Compound | other results
1 | 1.4 µM⁻¹ s⁻¹ | 4.3 µM | 6.2 s⁻¹ | C[C@H](Cn1cnc2c(N)ncnc21)OCP(=O)(O)OP(=O)(O)OP(=O)(O)O | Selectivity ratio [2]: 5.3
2 | 10.2 µM⁻¹ s⁻¹ | 2.3 µM | 23.2 s⁻¹ | [N-]=[N+]=N[C@H]1C[C@H](n2cnc3c(N)ncnc32)O[C@@H]1COP(=O)(O)OP(=O)(O)OP(=O)(O)O | Selectivity ratio [2]: 0.7
3 | 1.7 µM⁻¹ s⁻¹ | 2.8 µM | 4.8 s⁻¹ | [N-]=[N+]=N[C@H]1C[C@H](n2cnc3c(=O)[nH]c(N)nc32)O[C@@H]1COP(=O)(O)OP(=O)(O)OP(=O)(O)O | half-life [5]: 8.9 h; Selectivity ratio [6]: 1.1
4 |  |  |  | [N-]=[N+]=N[C@H]1C[C@H](n2cnc3c(=O)[nH]c(N)nc32)O[C@@H]1CO | Drug uptake (PBMC): 0.2 pmol
5 | 4.4 µM⁻¹ s⁻¹ |  | 8.8 s⁻¹ | Cc1cn([C@H]2C[C@H](N=[N+]=[N-])[C@@H](COP(=O)(O)OP(=O)(O)OP(=O)(O)O)O2)c(=O)[nH]c1=O | Selectivity ratio [7]: 1
6 | 0.06 µM⁻¹ s⁻¹ |  | 0.023 s⁻¹ | Nc1ccn([C@@H]2CS[C@H](COP(=O)(O)OP(=O)(O)OP(=O)(O)O)O2)c(=O)n1 | Selectivity ratio [8]: 17.8
7 | 1.1 µM⁻¹ s⁻¹ |  | 1.2 s⁻¹ | Nc1ccn([C@H]2C[C@H](O)[C@@H](COP(=O)(O)OP(=O)(O)OP(=O)(O)O)O2)c(=O)n1 | 
8 | 0.16 µM⁻¹ s⁻¹ | 4 µM | 0.6 s⁻¹ | Nc1nc(=O)c2ncn([C@H]3C=C[C@@H](COP(=O)(O)OP(=O)(O)OP(=O)(O)O)C3)c2[nH]1 (single isomer, unassigned) [CARBOVIR 5'-TRIPHOSPHATE, (-)-] | Selectivity ratio [6]: 11.2
9 |  |  |  | Nc1nc(NC2CC2)c2ncn([C@H]3C=C[C@@H](CO)C3)c2n1 [ABACAVIR SULFATE] | IC50 [9]: 0.91 µM; IC50 [10]: 4.8 µM; IC50 [11]: 6.2 µM
10 | 1 µM⁻¹ s⁻¹ | 5.3 µM | 5.4 s⁻¹ | Nc1ncnc2c1ncn2[C@H]1CC[C@@H](COP(=O)(O)OP(=O)(O)OP(=O)(O)O)O1 [DDA-TRIPHOSPHATE] | Selectivity ratio [2]: 7.5

Row | Compound | Ratio [1] | Kd [3] | Activity [4] | other results
11 | Nc1ncnc2c1ncn2[C@H]1C[C@H](O)[C@@H](COP(=O)(O)OP(=O)(O)OP(=O)(O)O)O1 | 7.6 µM⁻¹ s⁻¹ | 3.2 µM | 24.4 s⁻¹ | 
